The test system of data set [1] is PC-3. Description: Induction of mitochondrial membrane depolarization in human PC3 cells at 2 uM after 24 hrs by JC1 staining-based flow cytometric method (reference value: 11.9%). In kind it is functional. In general terms: Flow cytometry measures light scatter and fluorescence of single cells or particles in a stream.
Data set [2] relates to PC-3. The data set is described as follows: Induction of apoptosis in human PC3 cells assessed as early apoptotic cells at 2 uM after 24 hrs by FITC-annexin V/propidium iodide staining-based flow cytometric method (reference value: 7.62%). The class given is functional.
In data set [3] the test system is PC-3. Description: Potency index, ratio of curcumin IC50 to test compound IC50 for human PC3 cells. The class given is functional.
Data set [4] relates to PC-3. The data set is described as follows: Cell cycle arrest in human PC3 cells assessed as accumulation at G0/G1 phase at 2 uM after 24 hrs by propidium iodide staining-based flow cytometric method (reference value: 58.41%). In kind it is functional.
Data set [5] relates to PC-3. Description: Induction of apoptosis in human PC3 cells assessed as appearance of horse-shoe shaped nuclei at 1 to 2 uM after 48 hrs by DAPI staining-based fluorescence microscopic method. The class given is functional, cell-based. The essentials:
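PC-3 cells (25000/well) adhered overnight, then treated 48 h at 1 or 2 µM. After PBS wash, fixed 20 min in 4% neutral buffered formalin, permeabilized 5 min with 0.2% Triton X, and stained 10 min at room temperature with DAPI (1 µg/mL). Nuclei viewed by fluorescence microscopy (ex 350 nm, em 460 nm, 200x).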

Data set [6] has as its system PC-3. The data set is described as follows: Cell cycle arrest in human PC3 cells assessed as accumulation at S phase at 2 uM after 24 hrs by propidium iodide staining-based flow cytometric method (reference value: 8.08%). The class given is functional.
Data set [7] is described as follows: Selectivity index, ratio of IC50 for human RWPE1 cells to IC50 for human PC3 cells. In kind it is toxicity. As to conditions: RWPE1 cells versus PC3 cells, read-out: Ratio IC50.
The subject of data set [8] is PC-3. Description: Cell cycle arrest in human PC3 cells assessed as accumulation at G2/M phase at 1 uM after 24 hrs by propidium iodide staining-based flow cytometric method (reference value: 33.13%). In kind it is functional.
The test system of data set [9] is PC-3. The data set is described as follows: Induction of reactive oxygen species formation in human PC3 cells at 1 to 2 uM after 6 hrs by DCFDA staining-based flow cytometric method. The class given is functional, cell-based. The gist of the method:
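PC-3 cells at 1 x 10^5 cells/mL adhered overnight, then exposed to 1 or 2 µM. Medium replaced with DCFDA (10 µM) for 0.5 h at room temperature in the dark; fluorescence read by flow cytometry (ex 488 nm, em 530 nm). Mean ± SEM of three experiments, one-way ANOVA with Dunnett's test.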

Calls of active or inactive are those of the source. No cut-off for these calls is given here.

Regarding `COc1cc(OC)c(/C=C/C(=O)/C=C/c2nc3ccccn3c2-c2ccc(F)c(F)c2)c(OC)c1`, the Activity was 23.67% with PC-3 [1]; 3.4% in the data set on PC-3 [2]; 32.66% in the data set with PC-3 [4]; 0.76% with PC-3 [6]; 44.65% in the data set with PC-3 [8]. The “Ratio IC50” value with PC-3 [3] is recorded as 8.9. Besides, the result with PC-3 [5] and in the data set on PC-3 [9] was Active. The selectivity ratio in data set [7] is 2.

The values are drawn from ChEMBL document CHEMBL4251576, “Synthesis and biological evaluation of curcumin inspired imidazo[1,2-a]pyridine analogues as tubulin polymerization inhibitors” (Eur J Med Chem, 2018).
